The text below walks through data of ChEMBL document CHEMBL4823332, “Discovery and Development of Cyclic Peptide Inhibitors of CIB1” (ACS Med Chem Lett, 2021).

Series [1] is described as follows: Cytotoxicity against human MDA-MB-231 cells assessed as cell death at 30 uM incubated for 24 hrs by trypan blue assay. The series is classed as cell-based. The conditions noted are these: mda-mb-231, 24 h.
Series [2] can be described thus: Stability in human MDA-MB-468 cell lysates assessed as compound remaining at 150 uM after 24 hrs by LCMS method. Type of series: ADME, subcellular. The settings on record: read-out: Stabilty. The gist of the method: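 Peptides were incubated in MDA-MB-468 cell lysates at 37 °C.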
For series [3], the target named is T1, Calcium and integrin-binding protein 1 (Homo sapiens, UniProt Q99828).
T1 sequence (Q99828 whole entry): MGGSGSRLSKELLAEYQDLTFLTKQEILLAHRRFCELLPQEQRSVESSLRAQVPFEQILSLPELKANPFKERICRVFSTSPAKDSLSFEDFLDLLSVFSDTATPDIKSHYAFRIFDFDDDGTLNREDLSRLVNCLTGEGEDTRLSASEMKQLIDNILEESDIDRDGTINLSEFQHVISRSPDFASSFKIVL
Put plainly: Displacement of Alexa Fluor 647 labelled UNC10245092 peptide from CIB1 (unknown origin) preincubated for 20 mins followed by Alexa-CIB1 phage peptide addition and measured after 20 to 30 mins by TR-FRET assay. On the technique in general: In TR-FRET formats the signal depends on donor and acceptor labels being close together.

The subject of a further series is MDA-MB-468. Put plainly: Cytotoxicity against human MDA-MB-468 cells assessed as cell death at 30 uM incubated for 24 hrs by trypan blue assay. Type of series: functional.
In series [4] the target is T2, Calcium and integrin-binding protein 1 (Homo sapiens) (UniProt Q99828).
T2 sequence (whole entry): T1 sequence (Q99828 whole entry)
Nature of the series: Inhibition of CIB1 in human MDA-MB-468 cells assessed as reduction in CIB1 level after 6 hrs by Western blotting analysis. Type of series: cell-based. The gist of the method:
(§1)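 Cells were treated with peptide for 6 h and for 24 h alongside a DMSO vehicle control. Lysates were then immunoblotted for phospho-AKT, phospho-ERK and CIB1, and the levels were compared with the DMSO-treated cells.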
(In general: In western blotting, separated proteins are transferred to a membrane and probed.)

The target of series [5] is T2, Calcium and integrin-binding protein 1 (Homo sapiens). Nature of the series: Inhibition of CIB1 in human MDA-MB-231 cells assessed as reduction in pERK level after 6 to 24 hrs by Western blotting analysis. The series is classed as cell-based. The conditions noted are these: time 6-24 hrs. Summed up: as §1
For series [6] the target is unchanged. Nature of the series: Inhibition of CIB1 in human MDA-MB-468 cells assessed as reduction in pERK level after 6 to 24 hrs by Western blotting analysis. The series is classed as cell-based. The settings on record: time 6-24 hrs. Summed up:
as §1

The target is the same in series [7]. Put plainly: Inhibition of CIB1 in human MDA-MB-231 cells assessed as reduction in pAKT level after 6 to 24 hrs by Western blotting analysis. The series is classed as cell-based. The conditions noted are these: time 6-24 hrs. Summed up: as §1
Series [8] shares this target. Put plainly: Inhibition of CIB1 in human MDA-MB-468 cells assessed as reduction in pAKT level after 6 to 24 hrs by Western blotting analysis. The series is classed as cell-based. The settings on record: time 6-24 hrs. Summed up:
as §1

Series [9] has the same target. Nature of the series: Inhibition of CIB1 in human MDA-MB-231 cells assessed as reduction in CIB1 level after 6 hrs by Western blotting analysis. Type of series: cell-based. Summed up: as §1
Series [10] has the same target. Nature of the series: Inhibition of CIB1 in human MDA-MB-231 cells assessed as reduction in ERK activity after 6 to 24 hrs by Western blotting analysis. The series is classed as cell-based. The conditions noted are these: time 6-24 hrs. The gist of the method: as §1
For series [11] the target is unchanged. Put plainly: Inhibition of CIB1 in human MDA-MB-468 cells assessed as reduction in ERK activity after 6 to 24 hrs by Western blotting analysis. The series is classed as cell-based. The conditions noted are these: time 6-24 hrs. Summed up: as §1
Series [12] shares this target. Nature of the series: Inhibition of CIB1 in human MDA-MB-468 cells assessed as reduction in AKT activity after 6 to 24 hrs by Western blotting analysis. The series is classed as cell-based. The conditions noted are these: time 6-24 hrs. The gist of the method:
as §1

For series [13] the target is unchanged. Nature of the series: Inhibition of CIB1 in human MDA-MB-231 cells assessed as reduction in AKT activity after 6 to 24 hrs by Western blotting analysis. The series is classed as cell-based. The settings on record: time 6-24 hrs. Summed up:
as §1

Series [14] has as its target T1, Calcium and integrin-binding protein 1. Nature of the series: Binding affinity to full length CIB1 (unknown origin) at 300 uM by isothermal titration calorimetry.

pIC50, pKd: −log10 of the molar value. Active and inactive are the calls of the source. No cut-off for these calls is given here. Starred links: 1 amine or outer side, 2 acyl side, 3 side chain; linkers in the order of their positions; H or OH if unused. Positions of bridges follow the written chain, without caps; N, C: chain ends. Non-standard residues stand in square brackets, D forms with d. Residues, ends and D or L forms follow the SMILES beside them. *: point of attachment. NH(CH2CH2O)2(CH2)6Cl = ClCCCCCCOCCOCCN*; Ala(2-furyl) = N[C@@H](Cc1ccco1)C(=O)O; Suc = O=C(CCC(=O)[*:2])[*:1]; hLeu = CC(C)CC[C@H](N)C(=O)O; Nle = CCCC[C@H](N)C(=O)O

For the compound `CC[C@H](C)[C@@H]1NC(=O)[C@H](CC(C)C)NC(=O)[C@H](Cc2c[nH]c3ccccc23)NC(=O)[C@H](Cc2ccc(O)cc2)NC(=O)[C@@H]2CCCN2C(=O)[C@H](CCC(N)=O)NC(=O)[C@H](C)NC(=O)[C@H](Cc2ccc(O)cc2)NC(=O)CSC[C@@H](C(N)=O)NC(=O)[C@H](Cc2c[nH]c3ccccc23)NC(=O)[C@H](CC(N)=O)NC1=O` ({CH2CO}-YAQPYWLINWC-NH2; thioether N-11), the Activity is recorded as 1.5% in [1] and 2.7% in the series on MDA-MB-468. Moreover, in series [2], the remaining at 24 h, 150 µM stood at 21.9%. In addition, in [3], the pIC50 (usually −log10 of the IC50, conventionally taken in molar units) was 8.05.

As for `CSCC[C@H](NC(=O)[C@H](C)NC(=O)CNC(=O)[C@H](Cc1ccc(O)cc1)NC(=O)[C@H](C)NC(=O)[C@H](Cc1ccccc1)NC(=O)[C@H](CO)NC(=O)CNC(=O)CNC(=O)[C@H](CC(=O)O)NC(=O)[C@H](CCC(=O)O)NC(=O)[C@H](CCC(N)=O)NC(=O)[C@@H]1CCCN1C(=O)[C@H](CCCNC(=N)N)NC(=O)[C@H](CCCNC(=N)N)NC(=O)[C@H](CCCNC(=N)N)NC(=O)[C@H](CCC(N)=O)NC(=O)[C@H](CCCNC(=N)N)NC(=O)[C@H](CCCNC(=N)N)NC(=O)[C@H](CCCCN)NC(=O)[C@H](CCCCN)NC(=O)[C@H](CCCNC(=N)N)NC(=O)CNC(=O)CCC(=O)NCCOCCOCCCCCCCl)C(=O)N[C@@H](CCCCN)C(=O)N[C@@H](C)C(=O)N[C@@H](CC(C)C)C(=O)N[C@@H](C)C(=O)NCC(N)=O` ({NH(CH2CH2O)2(CH2)6Cl-Suc}-GRKKRRQRRRPQEDGGSFAYGAMKALAG-NH2), the Activity is given as 1.9% in [1] and 1.1% in the series with MDA-MB-468. Moreover, the remaining at 24 h, 150 µM in series [2] amounted to 0%. Also, the pIC50 in [3] was less than 5.00.

In the case of `CSCC[C@H](NC(=O)[C@H](C)NC(=O)CNC(=O)[C@H](Cc1ccc(O)cc1)NC(=O)[C@H](Cc1c[nH]c2ccccc12)NC(=O)[C@H](Cc1ccccc1)NC(=O)[C@H](CO)NC(=O)CNC(=O)CNC(=O)[C@H](CC(=O)O)NC(=O)[C@H](CCC(=O)O)NC(=O)[C@H](CCC(N)=O)NC(=O)[C@@H]1CCCN1C(=O)[C@H](CCCNC(=N)N)NC(=O)[C@H](CCCNC(=N)N)NC(=O)[C@H](CCCNC(=N)N)NC(=O)[C@H](CCC(N)=O)NC(=O)[C@H](CCCNC(=N)N)NC(=O)[C@H](CCCNC(=N)N)NC(=O)[C@H](CCCCN)NC(=O)[C@H](CCCCN)NC(=O)[C@H](CCCNC(=N)N)NC(=O)CNC(=O)CCC(=O)NCCOCCOCCCCCCCl)C(=O)N[C@@H](CCCCN)C(=O)N[C@@H](C)C(=O)N[C@@H](CC(C)C)C(=O)N[C@@H](Cc1ccc(O)cc1)C(=O)NCC(N)=O` ({NH(CH2CH2O)2(CH2)6Cl-Suc}-GRKKRRQRRRPQEDGGSFWYGAMKALYG-NH2), the inhibition entry in series [4], in series [5], in [6], in series [7], in series [8] and in series [9] was “Active” throughout. In addition, the values for the Activity (in [1]; with MDA-MB-468) were 9.6% and 57.1%, respectively. Also, in series [2], the remaining at 24 h, 150 µM was determined as 0%. Besides, the negative logarithm of the IC50 (pIC50) in [3] is 6.82.

`CC[C@H](C)[C@@H]1NC(=O)[C@H](CC(C)C)NC(=O)[C@H](Cc2c[nH]c3ccccc23)NC(=O)[C@H](Cc2ccc(O)cc2)NC(=O)[C@@H]2CCCN2C(=O)[C@H](CCC(N)=O)NC(=O)[C@H](CCCCN)NC(=O)[C@H](Cc2ccc(O)cc2)NC(=O)CSC[C@@H](C(N)=O)NC(=O)[C@H](Cc2c[nH]c3ccccc23)NC(=O)[C@H](CC(N)=O)NC1=O` ({CH2CO}-YKQPYWLINWC-NH2; thioether N-11): the inhibition result in [4], in series [10], in [11], in series [12], in series [13] and in [9] was “inactive” in each case. The Activity in [1] is 2%; in the series on MDA-MB-468 it was 2.7%. In addition, the remaining at 24 h, 150 µM in series [2] was 48.6%. The pIC50 in [3] is 7.92. In [14], the pKd (usually −log10 of the Kd, conventionally taken in molar units) was 8.22.

Turning to `CCCC[C@@H]1NC(=O)[C@H](Cc2ccc(O)cc2)NC(=O)CSC[C@@H](C(N)=O)NC(=O)[C@H](Cc2c[nH]c3ccccc23)NC(=O)[C@H](CC(C)C)NC(=O)[C@H]([C@@H](C)CC)NC(=O)[C@H](CC(C)C)NC(=O)[C@H](Cc2c[nH]c3ccccc23)NC(=O)[C@H](Cc2ccc(O)cc2)NC(=O)[C@@H]2CCCN2C(=O)[C@H](CCC(N)=O)NC1=O` ({CH2CO}-Y[Nle]QPYWLILWC-NH2; thioether N-11), the Activity in [1] is given as 1.1%; in the series with MDA-MB-468, 3.4%. Besides, the remaining at 24 h, 150 µM in series [2] came to 62.2%. The pIC50 in series [3] was 7.23.

On to `CCCC[C@@H]1NC(=O)[C@H](Cc2ccc(O)cc2)NC(=O)CSC[C@@H](C(N)=O)NC(=O)[C@H](Cc2c[nH]c3ccccc23)NC(=O)[C@H](Cc2ccco2)NC(=O)[C@H]([C@@H](C)CC)NC(=O)[C@H](CC(C)C)NC(=O)[C@H](Cc2c[nH]c3ccccc23)NC(=O)[C@H](Cc2ccc(O)cc2)NC(=O)[C@@H]2CCCN2C(=O)[C@H](CCC(C)C)NC1=O` ({CH2CO}-Y[Nle][hLeu]PYWLI[Ala(2-furyl)]WC-NH2; thioether N-11), for which the pIC50 in [3] was 5.82.

Regarding `CC[C@H](C)[C@@H]1NC(=O)[C@H](CC(C)C)NC(=O)[C@H](Cc2c[nH]c3ccccc23)NC(=O)[C@H](C)NC(=O)[C@@H]2CCCN2C(=O)[C@H](CCC(N)=O)NC(=O)[C@H](CCCCN)NC(=O)[C@H](Cc2ccc(O)cc2)NC(=O)CSC[C@@H](C(N)=O)NC(=O)[C@H](Cc2c[nH]c3ccccc23)NC(=O)[C@H](CC(N)=O)NC1=O` ({CH2CO}-YKQPAWLINWC-NH2; thioether N-11), the pIC50 in series [3] was 6.33.

`CC[C@H](C)[C@@H]1NC(=O)[C@H](CC(N)=O)NC(=O)[C@H](Cc2c[nH]c3ccccc23)NC(=O)[C@H]([C@@H](C)CC)NC(=O)[C@@H]2CCCN2C(=O)[C@H]([C@@H](C)O)NC(=O)[C@H]([C@@H](C)O)NC(=O)[C@H](Cc2ccc(O)cc2)NC(=O)CSC[C@@H](C(N)=O)NC(=O)[C@H](Cc2ccccc2)NC(=O)[C@H](CCCNC(=N)N)NC1=O` ({CH2CO}-YTTPIWNIRFC-NH2; thioether N-11): the pIC50 in series [3] was 7.82.

As to `CSCC[C@H](NC(=O)[C@H](C)NC(=O)CNC(=O)[C@H](Cc1ccc(O)cc1)NC(=O)[C@H](Cc1c[nH]c2ccccc12)NC(=O)[C@H](Cc1ccccc1)NC(=O)[C@H](CO)NC(=O)CNC(=O)CNC(=O)[C@H](CC(=O)O)NC(=O)[C@H](CCC(=O)O)NC(=O)CCC(=O)NCCOCCOCCCCCCCl)C(=O)N[C@@H](CCCCN)C(=O)N[C@@H](C)C(=O)N[C@@H](CC(C)C)C(=O)N[C@@H](Cc1ccc(O)cc1)C(=O)NCC(N)=O` ({NH(CH2CH2O)2(CH2)6Cl-Suc}-EDGGSFWYGAMKALYG-NH2), the values for the Activity (in series [1]; with MDA-MB-468) were 9.5% and 1.7%, respectively. Also, the pIC50 in series [3] is 7.34. For the same compound, the pKd in series [14] was 7.53.
